In ChEMBL document CHEMBL1926517, “C-terminal tetrapeptides inhibit Aβ42-induced neurotoxicity primarily through specific interaction at the N-terminus of Aβ42” (J Med Chem, 2011):
Calls of active or inactive are those of the source. The rule behind the calls is not given here. Residues, ends and D or L forms follow the SMILES beside them.

Key:
[1] = test system: PC-12; assay: Neuroprotective activity in rat PC12 cells assessed as inhibition of amyloid-beta (1 to 42)-induced cell death after 24 hrs by LDH release assay; assay type: functional, cell-based; details: PC-12, 24 h
In short: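 PC-12 cells were differentiated with NGF (100 ng/mL, 48 h), then exposed to Aβ42 alone or Aβ42:peptide mixtures at 1:1, 1:2, 1:5 and 1:10 ratios. Cell death was measured by LDH release (membrane integrity kit). IC50 was taken from the dose–response, ≥3 independent experiments with 6 replicates each, mean ± SEM.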

[2] = test system: PC-12; assay: Neuroprotective activity in rat PC12 cells assessed as inhibition of amyloid-beta (1 to 42)-induced cell death after 24 hrs by MTT assay; assay type: functional, cell-based; details: for IC50: PC-12, 24 h
In short: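 NGF-differentiated PC-12 cells (100 ng/mL, 48 h) were given 10 μM Aβ42 plus peptide at 1:1, 1:2, 1:5 and 1:10 ratios for 24 h, and read by MTT. Viability was scaled to 1 μM staurosporine full kill (100% loss), with NaOH-matched vehicle and medium as negative controls. IC50 from dose–response, ≥3 independent experiments × 6 replicates, mean ± SEM.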

[3] = Binding affinity to amyloid beta (1 to 42) Try residue at position 1 assessed as change in fluorescence intensity using N-terminus amidated compound
In short: (§1)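 HFIP-pretreated Aβ42 or its Y-substituted analogue (5 μM nominal) was mixed with tetrapeptide (50 μM nominal), taken up in 60 mM NaOH (10% of volume), then diluted with 10 mM sodium phosphate pH 7.4 and spun briefly. Exact concentrations were set afterwards by AAA. Read-out: excitation 280 nm, emission 290–400 nm at 22°C, ≥10 immediate scans. Buffer-subtracted area per micromole was normalized to the analogue alone. Four independent experiments.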

[4] = Binding affinity to amyloid beta (1 to 42) Try residue at position 1 assessed as change in fluorescence intensity; in short: as §1
[5] = Binding affinity to amyloid beta (1 to 42) Try residue at position 1 assessed as change in fluorescence intensity using C-terminus acetylated compound; in short: as §1
[6] = Binding affinity to amyloid beta (1 to 42) Try residue at position 42 assessed as change in fluorescence intensity
In short: (§2)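 Aβ42 or Y-substituted analogue (5 μM final) mixed with tetrapeptide (50 μM final), HFIP-pretreated, dissolved in 60 mM NaOH (10% of volume) then diluted in 10 mM sodium phosphate pH 7.4. Spun 5,000 g 1 min, concentration confirmed post facto by AAA. Excitation 280 nm, emission 290–400 nm, 22°C, ≥10 scans of ~1 min right after preparation. Buffer subtracted, area under curve normalized to peptide alone. Four independent experiments, mean ± SEM.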

[7] = test system: PC-12; assay: Neuroprotective activity in rat PC12 cells assessed as inhibition of alamethicin-induced cell death after 24 hrs by MTT assay; assay type: functional, cell-based
In short: (§3)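 NGF-differentiated PC-12 cells (100 ng/mL, 48 h) treated 24 h with α-synuclein (15 μM) or alamethicin (4 μM), alone or with a range of tetrapeptide concentrations. MTT read-out. Mean ± SEM of ≥3 independent experiments, 5 replicates per point.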

[8] = Binding affinity to amyloid beta (1 to 42) Try residue at position 20 assessed as change in fluorescence intensity; in short: as §2
[9] = Binding affinity to amyloid beta (1 to 42) Try residue at position 30 assessed as change in fluorescence intensity; in short: as §2
[10] = Binding affinity to amyloid beta (1 to 42) Try residue at position 30 assessed as change in fluorescence intensity using N-terminus amidated compound; in short: as §1
[11] = test system: PC-12; assay: Neuroprotective activity in rat PC12 cells assessed as inhibition of alpha-synuclein-induced cell death after 24 hrs by MTT assay; assay type: functional, cell-based; in short: as §3
[12] = Binding affinity to wild type amyloid beta (1 to 42) assessed as change in fluorescence intensity; in short: as §2
[13] = test system: PC-12; assay: Neuroprotective activity in rat PC12 cells assessed as inhibition of staurosporine-induced cell death after 24 hrs by MTT assay; assay type: functional, cell-based
In short: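 Differentiated PC-12 cells (NGF 100 ng/mL, 48 h) exposed to 0.2 μM staurosporine, with or without varying tetrapeptide concentrations, for 24 h. Viability was read by MTT. Mean ± SEM, ≥3 independent experiments with 5 replicates per point.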

[14] = Binding affinity to amyloid beta (1 to 42) assessed as change in fluorescence intensity using C-terminus acetylated compound; in short: as §1
[15] = test system: PC-12; assay: Neuroprotective activity in rat PC12 cells assessed as inhibition of staurosporine-induced cell death after 24 hrs by MTT assay
[16] = Cytotoxicity against rat PC12 cells assessed as cell viability at 1 uM after 24 hrs by MTT assay; assay type: cell-based, PC-12; details: read-out: Activity

With `CC[C@H](C)[C@H](NC(=O)[C@H](C)NC(=O)[C@@H](N)C(C)C)C(=O)N[C@@H](C)C(=O)O` (H-VAIA-OH) as the compound, how does the IC50 [1] read?
The IC50 was 14 µM.

What about the Activity [2] of the same compound?
Its Activity is “Dose-dependent effect”.

And the IC50 [2]?
The IC50 was 15 µM.

Which Activity [2] does the source give for `CC[C@H](C)[C@H](NC(=O)[C@H](C)N)C(=O)N[C@H](C(=O)N[C@H](C(N)=O)C(C)C)C(C)C` (H-AIVV-NH2) here?
Its Activity is “Dose-dependent effect”.

Which Flu intensity [3] does the source give for `CC[C@H](C)[C@H](NC(=O)[C@@H](NC(=O)[C@@H](N)C(C)C)C(C)C)C(=O)N[C@@H](C)C(=O)O` here?
Its Flu intensity is 62%.

What about the Flu intensity [4] of the same compound?
The Flu intensity was 117%.

And the Flu intensity [5]?
The Flu intensity was 48%.

And the Activity [6]?
Its Activity is “inactive”.

What about the Activity [7] of the same compound?
Its Activity is “inactive”.

And the Activity [8]?
The Activity was “inactive”.

And the Activity [9]?
The Activity was “inactive”.

And the Flu intensity [10]?
Its Flu intensity is 24%.

What about the Activity [11] of the same compound?
Its Activity is “inactive”.

What about the Activity [12] of the same compound?
The Activity was “inactive”.

What about the Activity [2] of the same compound?
The Activity was “Dose-dependent effect”.

And the IC50 [2]?
The IC50 was 21 µM.

What about the Activity [13] of the same compound?
The Activity was “inactive”.

And the Flu intensity [14]?
Its Flu intensity is 19%.

What about the Activity [15] of the same compound?
Its Activity is “inactive”.

Which viability at 24 h, 1 µM [16] does the source give for `CN[C@@H]1C[C@H]2O[C@@](C)([C@@H]1OC)n1c3ccccc3c3c4c(c5c6ccccc6n2c5c31)C(=O)NC4` [STAUROSPORINE] here?
Its viability at 24 h, 1 µM is 100%.

For `CC[C@H](C)[C@H](NC(=O)[C@H](C)N)C(=O)N[C@H](C(=O)N[C@H](C(=O)O)C(C)C)C(C)C` (H-AIVV-OH), which Activity [2] is on record?
Its Activity is “Dose-dependent effect”.

With `CC[C@H](C)[C@H](NC(=O)[C@@H](NC(=O)[C@@H](N)C(C)C)C(C)C)C(=O)N[C@@H](C)C(N)=O` (H-VVIA-NH2) as the compound, how does the IC50 [1] read?
Its IC50 is 30 µM.

And the Activity [2]?
The Activity was “Dose-dependent effect”.

What about the IC50 [2] of the same compound?
Its IC50 is 28 µM.

With `CC[C@H](C)[C@H](NC(=O)[C@@H](NC(=O)[C@H](C)N)C(C)C)C(=O)N[C@@H](C)C(=O)O` (H-AVIA-OH) as the compound, how does the IC50 [1] read?
The IC50 was 22 µM.

And the Activity [2]?
Its Activity is “Dose-dependent effect”.

And the IC50 [2]?
Its IC50 is 53 µM.
